Source: ChEMBL document CHEMBL1275334, “5-Piperazinyl-3-sulfonylindazoles as potent and selective 5-hydroxytryptamine-6 antagonists” (J Med Chem, 2010)
The source made the active and inactive calls. No cut-off for these calls is given here.

What was measured:
[1] = biological target: T1, 5-hydroxytryptamine receptor 6 (Homo sapiens, UniProt P50406); test: Antagonist activity at human cloned 5HT6 receptor expressed in human HeLa cells by cyclase assay relative to control; format: functional, cell-based
[2] = biological target: T2, 5-hydroxytryptamine receptor 1A (Homo sapiens, UniProt P08908); test: Displacement of [3H]LSD from human cloned 5HT1A receptor expressed in human HeLa cells; format: cell-based
T2 sequence (P08908 whole entry): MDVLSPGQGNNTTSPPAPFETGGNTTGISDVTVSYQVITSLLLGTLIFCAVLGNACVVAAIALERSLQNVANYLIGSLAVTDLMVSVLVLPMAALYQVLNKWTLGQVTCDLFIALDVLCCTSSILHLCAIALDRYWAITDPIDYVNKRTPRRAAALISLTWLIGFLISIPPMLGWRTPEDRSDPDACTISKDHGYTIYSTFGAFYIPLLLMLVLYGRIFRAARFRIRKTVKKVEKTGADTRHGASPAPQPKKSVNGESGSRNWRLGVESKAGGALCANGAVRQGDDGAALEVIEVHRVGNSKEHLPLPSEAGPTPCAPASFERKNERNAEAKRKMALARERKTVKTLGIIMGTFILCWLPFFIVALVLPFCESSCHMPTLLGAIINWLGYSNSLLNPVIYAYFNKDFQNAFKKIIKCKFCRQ

[3] = biological target: 5-hydroxytryptamine receptor 1B (Homo sapiens, UniProt P28222); test: Displacement of [3H]LSD from human cloned 5HT1B receptor expressed in human HeLa cells; format: cell-based
[4] = biological target: 5-hydroxytryptamine receptor 1D (Homo sapiens, UniProt P28221); test: Displacement of [3H]LSD from human cloned 5HT1D receptor expressed in human HeLa cells; format: cell-based
[5] = biological target: T3, 5-hydroxytryptamine receptor 2B (Homo sapiens, UniProt P41595); test: Displacement of [3H]LSD from human cloned 5HT2B receptor expressed in human HeLa cells; format: cell-based
[6] = biological target: T4, 5-hydroxytryptamine receptor 2C (Homo sapiens, UniProt P28335); test: Displacement of [3H]LSD from human cloned 5HT2C receptor expressed in human HeLa cells; format: cell-based
T4 sequence (P28335 whole entry): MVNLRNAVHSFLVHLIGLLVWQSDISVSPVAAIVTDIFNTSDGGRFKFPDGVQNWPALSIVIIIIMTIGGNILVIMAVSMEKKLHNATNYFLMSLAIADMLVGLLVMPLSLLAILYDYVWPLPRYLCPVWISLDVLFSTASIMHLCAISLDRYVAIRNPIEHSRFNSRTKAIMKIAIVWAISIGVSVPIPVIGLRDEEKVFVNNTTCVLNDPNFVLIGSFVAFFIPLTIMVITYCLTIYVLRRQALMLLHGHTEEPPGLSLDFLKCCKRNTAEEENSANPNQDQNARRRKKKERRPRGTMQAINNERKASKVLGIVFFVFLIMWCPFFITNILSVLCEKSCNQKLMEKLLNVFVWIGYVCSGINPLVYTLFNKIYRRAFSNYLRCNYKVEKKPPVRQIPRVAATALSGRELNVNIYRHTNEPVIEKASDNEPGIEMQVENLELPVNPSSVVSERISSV

[7] = biological target: 5-hydroxytryptamine receptor 7 (Homo sapiens, UniProt P34969); test: Displacement of [3H]LSD from human cloned 5HT7 receptor expressed in human HeLa cells; format: cell-based
[8] = biological target: T5, Alpha-2A adrenergic receptor (Homo sapiens, UniProt P08913); test: Displacement of [3H]LSD from human cloned alpha2A adrenergic receptor expressed in human HeLa cells; format: cell-based
T5 sequence (P08913 whole entry): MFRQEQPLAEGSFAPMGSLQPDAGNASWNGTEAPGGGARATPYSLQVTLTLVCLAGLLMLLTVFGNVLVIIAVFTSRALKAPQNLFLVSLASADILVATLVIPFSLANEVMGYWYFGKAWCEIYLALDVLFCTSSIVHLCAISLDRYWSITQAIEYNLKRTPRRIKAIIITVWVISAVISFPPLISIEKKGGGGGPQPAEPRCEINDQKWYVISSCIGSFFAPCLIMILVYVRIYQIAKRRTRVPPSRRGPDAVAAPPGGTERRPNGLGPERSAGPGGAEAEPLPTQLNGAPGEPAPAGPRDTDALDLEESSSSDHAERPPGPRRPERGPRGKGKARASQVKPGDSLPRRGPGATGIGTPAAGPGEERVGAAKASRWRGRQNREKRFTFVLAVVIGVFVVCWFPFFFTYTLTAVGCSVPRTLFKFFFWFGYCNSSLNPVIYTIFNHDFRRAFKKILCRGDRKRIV

D(2) dopamine receptor = D(2) dopamine receptor (Homo sapiens, UniProt P14416); test: Displacement of [3H]LSD from human cloned dopamine D2 receptor expressed in human HeLa cells; format: cell-based
[9] = biological target: T3, 5-hydroxytryptamine receptor 2B; test: Agonist activity at human recombinant 5HT2B receptor expressed in CHOK1 cells at 0.0001 to 10 uM by FLIPR assay; format: functional, cell-based; conditions: CHO-K1
[10] = biological target: T1, 5-hydroxytryptamine receptor 6; test: Displacement of [3H]LSD from human cloned 5HT6 receptor expressed in human HeLa cells; format: cell-based
In short: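 Radioligand displacement of [3H]LSD from cloned human 5-HT6 receptor stably expressed in HeLa cells. All test substances were used as HCl salts. Ki was determined in triplicate.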

[11] = biological target: T1, 5-hydroxytryptamine receptor 6; test: Antagonist activity at human cloned 5HT6 receptor expressed in human HeLa cells by cyclase assay; format: functional, cell-based
[12] = Oral bioavailability in rat at 10 mg/kg; format: ADME, organism-based; conditions: in vivo
[13] = Ratio of drug level in brain to plasma in rat at 10 mg/kg, po; format: ADME, organism-based; set-up: dose 10 mg/kg, route oral; conditions: read-out: BPR

5-hydroxytryptamine receptor 1D, sequence (P28221 whole entry): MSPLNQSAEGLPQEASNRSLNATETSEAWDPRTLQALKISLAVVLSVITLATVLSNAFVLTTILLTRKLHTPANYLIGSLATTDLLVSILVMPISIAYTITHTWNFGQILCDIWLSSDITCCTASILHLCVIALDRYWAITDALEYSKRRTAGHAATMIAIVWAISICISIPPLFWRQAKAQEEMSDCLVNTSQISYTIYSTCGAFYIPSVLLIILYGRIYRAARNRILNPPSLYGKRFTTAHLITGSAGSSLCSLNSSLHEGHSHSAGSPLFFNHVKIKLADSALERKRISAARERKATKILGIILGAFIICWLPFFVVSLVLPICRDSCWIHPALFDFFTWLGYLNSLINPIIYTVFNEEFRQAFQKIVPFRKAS
5-hydroxytryptamine receptor 1B, sequence (P28222 whole entry): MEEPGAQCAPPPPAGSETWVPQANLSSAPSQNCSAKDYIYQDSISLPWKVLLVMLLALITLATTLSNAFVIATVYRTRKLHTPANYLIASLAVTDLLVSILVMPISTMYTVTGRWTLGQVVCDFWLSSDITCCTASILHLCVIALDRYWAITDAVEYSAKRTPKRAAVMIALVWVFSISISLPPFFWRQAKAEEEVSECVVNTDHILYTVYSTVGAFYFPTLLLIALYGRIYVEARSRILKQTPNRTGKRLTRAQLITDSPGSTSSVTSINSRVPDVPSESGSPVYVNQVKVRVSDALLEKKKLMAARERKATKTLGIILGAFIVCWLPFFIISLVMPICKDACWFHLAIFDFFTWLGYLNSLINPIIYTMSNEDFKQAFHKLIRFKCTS
D(2) dopamine receptor, sequence (P14416 whole entry): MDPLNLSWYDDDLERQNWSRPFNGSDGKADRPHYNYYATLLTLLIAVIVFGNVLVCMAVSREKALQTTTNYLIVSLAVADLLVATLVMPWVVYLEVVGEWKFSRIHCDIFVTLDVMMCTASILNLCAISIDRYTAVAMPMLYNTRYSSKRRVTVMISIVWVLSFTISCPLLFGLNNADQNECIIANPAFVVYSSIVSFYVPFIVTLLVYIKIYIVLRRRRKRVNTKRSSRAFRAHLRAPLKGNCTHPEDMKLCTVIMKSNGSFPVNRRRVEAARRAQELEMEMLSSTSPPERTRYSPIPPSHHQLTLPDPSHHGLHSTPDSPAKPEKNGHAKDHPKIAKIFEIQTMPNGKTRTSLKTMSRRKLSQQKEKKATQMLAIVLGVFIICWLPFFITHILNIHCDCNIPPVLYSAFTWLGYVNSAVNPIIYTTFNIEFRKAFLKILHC
T3 sequence (P41595 whole entry): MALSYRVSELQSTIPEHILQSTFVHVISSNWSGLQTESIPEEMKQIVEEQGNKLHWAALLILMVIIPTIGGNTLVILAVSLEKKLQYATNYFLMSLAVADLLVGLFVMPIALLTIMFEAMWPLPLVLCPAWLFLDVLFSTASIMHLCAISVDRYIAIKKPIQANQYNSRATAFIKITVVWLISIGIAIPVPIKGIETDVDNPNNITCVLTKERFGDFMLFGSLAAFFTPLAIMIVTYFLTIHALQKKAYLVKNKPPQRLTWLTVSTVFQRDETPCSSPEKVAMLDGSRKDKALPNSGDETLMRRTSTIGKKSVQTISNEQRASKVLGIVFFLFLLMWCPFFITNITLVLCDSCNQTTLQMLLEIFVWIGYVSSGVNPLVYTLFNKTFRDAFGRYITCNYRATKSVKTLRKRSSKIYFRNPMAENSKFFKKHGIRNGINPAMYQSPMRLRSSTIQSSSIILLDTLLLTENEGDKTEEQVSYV
5-hydroxytryptamine receptor 7, sequence (P34969 whole entry): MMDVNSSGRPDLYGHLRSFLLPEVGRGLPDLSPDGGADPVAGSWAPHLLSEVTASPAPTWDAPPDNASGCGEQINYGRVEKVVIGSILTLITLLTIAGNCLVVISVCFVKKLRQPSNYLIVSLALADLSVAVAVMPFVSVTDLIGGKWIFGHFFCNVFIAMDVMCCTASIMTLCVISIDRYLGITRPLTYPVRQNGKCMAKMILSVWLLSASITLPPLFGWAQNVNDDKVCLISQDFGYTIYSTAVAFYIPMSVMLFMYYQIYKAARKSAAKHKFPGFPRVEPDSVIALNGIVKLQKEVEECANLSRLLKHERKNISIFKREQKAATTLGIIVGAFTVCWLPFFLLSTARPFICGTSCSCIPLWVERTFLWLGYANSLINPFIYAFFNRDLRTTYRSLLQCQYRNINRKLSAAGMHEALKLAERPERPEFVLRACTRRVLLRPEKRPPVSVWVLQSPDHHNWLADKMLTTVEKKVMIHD
T1 sequence (P50406 whole entry): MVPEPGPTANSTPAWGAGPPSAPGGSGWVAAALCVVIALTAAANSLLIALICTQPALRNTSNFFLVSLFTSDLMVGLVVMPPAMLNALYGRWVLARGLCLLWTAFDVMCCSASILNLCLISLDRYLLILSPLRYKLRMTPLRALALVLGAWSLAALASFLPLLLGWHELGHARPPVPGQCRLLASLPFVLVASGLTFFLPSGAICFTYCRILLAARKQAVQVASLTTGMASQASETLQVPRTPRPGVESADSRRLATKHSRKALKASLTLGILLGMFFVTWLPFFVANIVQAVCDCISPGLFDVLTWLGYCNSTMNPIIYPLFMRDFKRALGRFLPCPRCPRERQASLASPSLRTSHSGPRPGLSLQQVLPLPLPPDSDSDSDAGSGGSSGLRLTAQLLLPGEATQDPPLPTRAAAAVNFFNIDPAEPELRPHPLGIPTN

Imax [1] [%] | Ki [10] [nM] | IC50 [11] [nM] | SMILES | other results
99 | – | – | Cn1nc(S(=O)(=O)c2cccc3ccccc23)c2cc(N3CCNCC3)ccc21 | Ki [2]: 1780 nM; Ki [3]: 3620 nM; Ki [4]: 2760 nM; Ki [5]: 87 nM; Ki [6]: 3650 nM; Ki [7]: > 5000 nM; Ki [8]: > 5000 nM; Ki (D(2) dopamine receptor): 2240 nM; Activity [9]: inactive
100 | 0.9 | 38 | Cc1cccc(S(=O)(=O)c2n[nH]c3ccc(N4CCN(C)CC4)cc23)c1 | –
100 | – | – | CCn1nc(S(=O)(=O)c2cccc3ccccc23)c2cc(N3CCNCC3)ccc21 | –
100 | 4.6 | 17 | CN1CCN(c2cccc3c(S(=O)(=O)c4cccc5ccccc45)n[nH]c23)CC1 | –
– | 207 | – | O=S(=O)(c1ccc(C(F)(F)F)cc1)c1n[nH]c2cc(N3CCNCC3)ccc12 | –
99 | 1.9 | 8.8 | CN1CCN(c2ccc3[nH]nc(S(=O)(=O)c4ccccc4)c3c2)CC1 | Ki [2]: > 5000 nM; Ki [3]: > 5000 nM; Ki [4]: > 5000 nM; Ki [5]: 978 nM; Ki [6]: 3070 nM; Ki [7]: 753 nM; Ki [8]: > 5000 nM; Ki (D(2) dopamine receptor): 355 nM; Activity [9]: inactive
100 | 1.7 | – | CN1CCN(c2ccc3c(c2)c(S(=O)(=O)c2cccc4ccccc24)nn3C)CC1 | –
100 | – | – | CC(C)Cn1nc(S(=O)(=O)c2cccc3ccccc23)c2cc(N3CCNCC3)ccc21 | Ki [2]: > 5000 nM; Ki [3]: > 5000 nM; Ki [4]: > 5000 nM; Ki [5]: 281 nM; Ki [6]: 1880 nM; Ki [7]: > 5000 nM; Ki [8]: > 5000 nM; Ki (D(2) dopamine receptor): 1900 nM; Activity [9]: inactive
100 | 1 | 62 | CN1CCN(c2ccc3[nH]nc(S(=O)(=O)c4cccc(Cl)c4)c3c2)CC1 | –
– | 48 | – | O=S(=O)(c1cccc2ccccc12)c1n[nH]c2cccc(N3CCNCC3)c12 | –
100 | 3.2 | – | Cn1nc(S(=O)(=O)c2ccccc2)c2cc(N3CCNCC3)ccc21 | –
98 | 5.2 | 467 | CN1CCN(c2ccc3[nH]nc(S(=O)(=O)c4ccc(F)cc4)c3c2)CC1 | –
100 | 2.9 | – | CC(C)n1nc(S(=O)(=O)c2cccc3ccccc23)c2cc(N3CCNCC3)ccc21 | Ki [2]: > 5000 nM; Ki [3]: > 5000 nM; Ki [4]: > 5000 nM; Ki [5]: 96 nM; Ki [6]: 1080 nM; Ki [7]: > 5000 nM; Ki [8]: > 5000 nM; Ki (D(2) dopamine receptor): 2040 nM; Activity [9]: inactive
99 | 1.7 | 132 | CN1CCN(c2ccc3[nH]nc(S(=O)(=O)c4cccc(F)c4)c3c2)CC1 | –
– | 110 | – | O=S(=O)(c1ccc(Cl)cc1)c1n[nH]c2cc(N3CCNCC3)ccc12 | –
100 | 2.9 | – | CCn1nc(S(=O)(=O)c2ccccc2)c2cc(N3CCNCC3)ccc21 | –
100 | 1.4 | – | CC(C)Cn1nc(S(=O)(=O)c2cccc3ccccc23)c2cc(N3CCN(C)CC3)ccc21 | –

Imax [1] [%] | Ki [10] [nM] | IC50 [11] [nM] | SMILES | other results
100 | 4.9 | 112 | Cc1ccc(S(=O)(=O)c2n[nH]c3ccc(N4CCN(C)CC4)cc23)cc1 | –
100 | 1.1 | 57 | COc1cccc(S(=O)(=O)c2n[nH]c3ccc(N4CCN(C)CC4)cc23)c1 | –
98 | 1.8 | – | CC(C)n1nc(S(=O)(=O)c2cccc3ccccc23)c2cc(N3CCN(C)CC3)ccc21 | –
100 | – | 544 | COc1ccc(S(=O)(=O)c2n[nH]c3ccc(N4CCN(C)CC4)cc23)cc1 | –
– | 27 | – | Cc1ccc(S(=O)(=O)c2n[nH]c3cc(N4CCNCC4)ccc23)cc1 | –
100 | 8.1 | 108 | CN1CCN(c2ccc3[nH]nc(S(=O)(=O)c4ccc(Cl)cc4)c3c2)CC1 | –
– | 22 | – | O=S(=O)(c1cccc2ccccc12)c1n[nH]c2cc(N3CCNCC3)ccc12 | –
100 | – | 101 | CN1CCN(c2ccc3[nH]nc(S(=O)(=O)c4ccccc4Cl)c3c2)CC1 | –
100 | 1.8 | – | CCCn1nc(S(=O)(=O)c2cccc3ccccc23)c2cc(N3CCN(C)CC3)ccc21 | –
100 | 1.7 | – | CCn1nc(S(=O)(=O)c2cccc3ccccc23)c2cc(N3CCN(C)CC3)ccc21 | –
– | 124 | – | COc1ccc(S(=O)(=O)c2n[nH]c3cc(N4CCNCC4)ccc23)cc1 | –
100 | 5.5 | 54 | CN1CCN(c2ccc3[nH]nc(S(=O)(=O)c4ccccc4F)c3c2)CC1 | –
100 | 2.6 | 40 | CN1CCN(c2ccc3[nH]nc(S(=O)(=O)c4c(Cl)cccc4Cl)c3c2)CC1 | –
– | 11 | – | O=S(=O)(c1cccc(F)c1)c1n[nH]c2cc(N3CCNCC3)ccc12 | –
100 | – | – | O=S(=O)(c1cccc2ccccc12)c1nn(Cc2ccccc2)c2ccc(N3CCNCC3)cc12 | Ki [2]: > 5000 nM; Ki [3]: > 5000 nM; Ki [4]: > 5000 nM; Ki [5]: 141 nM; Ki [6]: 1070 nM; Ki [7]: > 5000 nM; Ki [8]: > 5000 nM; Ki (D(2) dopamine receptor): 605 nM; Activity [9]: inactive; bioavailability [12]: > 50%; Kp [13]: > 0.5
100 | 1.6 | 8 | CN1CCN(c2ccc3[nH]nc(S(=O)(=O)c4cccc5ccccc45)c3c2)CC1 | Ki [2]: > 5000 nM; Ki [3]: > 5000 nM; Ki [4]: > 5000 nM; Ki [5]: 601 nM; Ki [6]: > 5000 nM; Ki [7]: 579 nM; Ki [8]: > 5000 nM; Ki (D(2) dopamine receptor): 334 nM; Activity [9]: inactive; bioavailability [12]: 5%
100 | – | – | CN1CCN(c2ccc3c(c2)c(S(=O)(=O)c2cccc4ccccc24)nn3Cc2ccccc2)CC1 | –

SMILES | Imax [1] [%] | Ki [10] [nM] | IC50 [11] [nM] | other results
COc1ccc(S(=O)(=O)c2n[nH]c3cccc(N4CCNCC4)c23)cc1 | – | 88 | – | –
O=S(=O)(c1cccc(F)c1)c1n[nH]c2cccc(N3CCNCC3)c12 | – | 134 | – | –
O=S(=O)(c1ccc(Cl)cc1)c1n[nH]c2cccc(N3CCNCC3)c12 | – | 125 | – | –
Cc1ccc(S(=O)(=O)c2n[nH]c3cccc(N4CCNCC4)c23)cc1 | – | 134 | – | –
CCCn1nc(S(=O)(=O)c2cccc3ccccc23)c2cc(N3CCNCC3)ccc21 | – | – | 2.2 | –
CN1CCN(c2ccc3[nH]nc(S(=O)(=O)c4cccs4)c3c2)CC1 | 96 | 7.8 | 331 | –
